Assay results as given in article PMC6635014 (Dalton transactions (Cambridge, England : 2003), 2019).

What was measured:
Type in all cases: cell-based
[1] = system: multidrug resistant Colo 320/MDR-LRP human colonic adenocarcinoma cells; assay: MTT assay for cytotoxic effect, Colo 320
How it was run: (§1)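 Colo 205 and Colo 320/MDR-LRP were kept in RPMI 1640 with 10% heat-inactivated FBS, 2 mM L-glutamine, 1 mM Na-pyruvate and 10 mM HEPES, and detached with Trypsin-Versene. 1x10^4 cells per well went onto 2-fold serial compound dilutions (100 to 0.195 µM; DMSO stocks) for 72 h at 37 °C. Then MTT 4 h, SDS/0.01 M HCl overnight, OD 540/630 nm. IC50 from growth inhibition versus cell and medium controls. SF uses the MRC-5 IC50 from the same assay.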

[2] = system: doxorubicin-sensitive Colo 205 human colonic adenocarcinoma cells; assay: MTT assay for cytotoxic effect, Colo 205; settings: read-out: IC50 (μM), 72 h Colo 205
How it was run: as §1

[3] = system: MRC-5 non-cancerous human embryonal lung fibroblast cells; assay: MTT assay for cytotoxic effect, MRC-5; settings: read-out: IC50 (μM), 72 h MRC-5
How it was run: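 MRC-5 fibroblasts were grown in EMEM with 10% heat-inactivated FBS and seeded 24 h at 37 °C, 5% CO2. Medium was then replaced by 2-fold serial compound dilutions (100 to 0.195 µM; 10 mM DMSO stocks), 72 h at 37 °C. MTT for 4 h, then SDS in 0.01 M HCl overnight. OD read at 540/630 nm. IC50 from % growth inhibition relative to cell and medium controls.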

N.N.[Cl][Pt][Cl] [Cisplatin, reference compound]
SF(320) selectivity factor ([1]; SF(320) = IC50 MRC-5/IC50 Colo 320): 3 | IC50 ([1]; read-out: IC50 (μM), 72 h Colo 320, 72 h, MTT): 4.81 ± 0.68 µM | IC50 [2]: 31.9 ± 2.17 µM | IC50 [3]: 12.4 ± 0.367 µM
